Laboratory results reported in ChEMBL document CHEMBL3232922, “Discovery and SAR of 6-alkyl-2,4-diaminopyrimidines as histamine H₄ receptor antagonists” (J Med Chem, 2014).
Calls of active or inactive are those of the source. The calls are words filed in the database; no cut-off is given here.

Tests used:
[1] = AUC in Balb/c mouse at 5 mg/kg, po; assay type: ADME, organism-based; set-up: dose 5 mg/kg, route oral; conditions: plasma
[2] = AUC in Balb/c mouse at 20 mg/kg, po; assay type: ADME, organism-based; set-up: dose 20 mg/kg, route oral; conditions: plasma
[3] = AUC in Sprague-Dawley rat at 10 mg/kg, po; assay type: ADME, organism-based; set-up: dose 10 mg/kg, route oral; conditions: plasma
[4] = AUC in Sprague-Dawley rat at 50 mg/kg, po; assay type: ADME, organism-based; set-up: dose 50 mg/kg, route oral; conditions: plasma
[5] = AUC in beagle dog at 2 mg/kg, iv; assay type: ADME, organism-based, Canis lupus familiaris, Plasma; set-up: dose 2 mg/kg, route intravenous; conditions: beagle, plasma
[6] = AUC in beagle dog at 10 mg/kg, po; assay type: ADME, organism-based, Canis lupus familiaris; set-up: dose 10 mg/kg, route oral; conditions: plasma
[7] = Half life in Balb/c mouse at 5 mg/kg, po; assay type: ADME, organism-based; set-up: dose 5 mg/kg, route oral; conditions: in vivo
[8] = Half life in Sprague-Dawley rat at 2 mg/kg, iv; assay type: ADME, organism-based; set-up: dose 2 mg/kg, route intravenous; conditions: Sprague-Dawley, in vivo
[9] = Half life in Sprague-Dawley rat at 200 mg/kg, po; assay type: ADME, organism-based; set-up: dose 200 mg/kg, route oral; conditions: in vivo
[10] = Half life in Sprague-Dawley rat at 500 mg/kg, po; assay type: ADME, organism-based; set-up: dose 500 mg/kg, route oral; conditions: in vivo
[11] = Oral bioavailability in Sprague-Dawley rat at 200 mg/kg; assay type: ADME, organism-based; conditions: in vivo
[12] = Oral bioavailability in Sprague-Dawley rat at 500 mg/kg; assay type: ADME, organism-based; conditions: in vivo
[13] = Oral bioavailability in beagle dog at 10 mg/kg; assay type: ADME, organism-based, Canis lupus familiaris; conditions: in vivo
[14] = Tmax in mouse kidney at 5 mg/kg, po administered as single dose by LC-MS/MS analysis; assay type: ADME, organism-based; set-up: dose 5 mg/kg, route oral
Summary of the method: (§1)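 Mice received one oral dose of 5 mg/kg. Brain, liver and kidneys were surgically removed from three mice per time point for up to 96 h after dosing. Tissue drug levels were measured by LC–MS/MS with a lower limit of quantitation of 1 ng/g. Tmax and t1/2 are reported as means.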

[15] = Half life in mouse brain at 5 mg/kg, po administered as single dose by LC-MS/MS analysis; assay type: ADME, organism-based; set-up: dose 5 mg/kg, route oral; summary of the method: as §1
[16] = Ratio of drug level in liver to plasma in mouse at 5 mg/kg, po administered as single dose […] by LC-MS/MS analysis; assay type: ADME, organism-based; set-up: dose 5 mg/kg, route oral
Mus musculus [17] = assay: Antipruritic activity against histamine-induced scratching C57/bl6 mouse model assessed as inhibition of itching at 5 to 20 mg/kg, po administered 30 mins prior to histamine challenge measured over 20 mins; assay type: functional, organism-based
Summary of the method: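 Mice (n = 6–8 per group) were dosed orally in 20% hydroxypropyl-β-cyclodextran 30 min before intradermal histamine (100 μg). Magnets were placed on the ear and the mice were put in containers above a solenoid. Scratch-specific signals were counted automatically over 20 min immediately after the histamine injection.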

Mus musculus [18] = assay: Antiinflammatory activity against po dosed collagen-induced arthritis mouse model assessed as inhibition of clinical score; assay type: functional, organism-based
Summary of the method: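 Mouse collagen-induced arthritis model. Compound was given orally in 20% hydroxypropyl-β-cyclodextran, with eight mice per group.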

Histamine H4 receptor [19] = biological target: T1, Histamine H4 receptor (Mus musculus, UniProt Q91ZY2); assay: Displacement of [3H]histamine from mouse histamine H4 receptor expressed in SK-N-MC cells after 45 mins by competition binding analysis; assay type: cell-based
T1 sequence (Q91ZY2 whole entry): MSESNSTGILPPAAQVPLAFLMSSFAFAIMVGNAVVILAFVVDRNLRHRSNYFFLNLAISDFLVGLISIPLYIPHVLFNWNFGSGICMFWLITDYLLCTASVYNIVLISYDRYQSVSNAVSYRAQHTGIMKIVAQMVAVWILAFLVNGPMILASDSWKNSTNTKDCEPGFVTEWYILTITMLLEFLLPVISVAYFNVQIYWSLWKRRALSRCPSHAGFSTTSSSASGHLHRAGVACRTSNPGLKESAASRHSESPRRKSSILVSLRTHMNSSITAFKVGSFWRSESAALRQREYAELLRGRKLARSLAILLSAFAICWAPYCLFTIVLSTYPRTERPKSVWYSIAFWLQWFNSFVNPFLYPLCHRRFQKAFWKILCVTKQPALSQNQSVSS
Summary of the method: (§2)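 Transfected cells expressing the H4 receptor, competition against [3H]histamine. Ki is the geometric mean of at least three independent determinations (each in triplicate), calculated by the Cheng–Prusoff equation.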

Histamine H4 receptor [20] = biological target: T1, Histamine H4 receptor; assay: Antagonist activity at mouse histamine H4 receptor expressed in SK-N-MC cells assessed as reduction of histamine-induced inhibition of cAMP-mediated beta-galactosidase reporter gene activity treated 10 mins prior to histamine challenge by microplate reader analysis; assay type: functional, cell-based; conditions: read-out: pA2 (converted)
[21] = Half life in rat microsomes; assay type: ADME, Microsome
[22] = biological target: T2, Voltage-gated inwardly rectifying potassium channel KCNH2 (Homo sapiens, UniProt Q12809); assay: Inhibition of human ERG channel transfected in HEK293 cells assessed as reduction in delayed rectifier current by patch clamp assay; assay type: cell-based
Summary of the method: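 The delayed rectifier current (IKr) was recorded in hERG-transfected HEK293 cells with the compound at 3 μM.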

[23] = Fraction unbound in mouse plasma; assay type: ADME, cell-free
[24] = Half life in rat at 2 mg/kg, iv; assay type: ADME, organism-based; set-up: dose 2 mg/kg, route intravenous; conditions: in vivo
[25] = Clearance in rat at 2 mg/kg, iv; assay type: ADME, organism-based; set-up: dose 2 mg/kg, route intravenous; conditions: in vivo
[26] = Volume of distribution at steady state in rat at 2 mg/kg, iv; assay type: ADME, organism-based; set-up: dose 2 mg/kg, route intravenous; conditions: in vivo, read-out: Vdss
[27] = Binding affinity to monkey histamine H4 receptor; set-up: species or system Macaca mulatta
Histamine H4 receptor [28] = biological target: T3, Histamine H4 receptor (Rattus norvegicus, UniProt Q91ZY1); assay: Displacement of [3H]histamine from rat histamine H4 receptor expressed in SK-N-MC cells after 45 mins by competition binding analysis; assay type: cell-based; summary of the method: as §2
Histamine H4 receptor [29] = biological target: T3, Histamine H4 receptor; assay: Antagonist activity at rat histamine H4 receptor expressed in SK-N-MC cells assessed as reduction of histamine-induced inhibition of cAMP-mediated beta-galactosidase reporter gene activity treated 10 mins prior to histamine challenge by microplate reader analysis; assay type: functional, cell-based; conditions: read-out: pA2 (converted)
Cytochrome P450 3A4 = Cytochrome P450 3A4 (Homo sapiens, UniProt P08684); assay: Inhibition of CYP3A4 (unknown origin) at 50 to 100 uM; assay type: ADME
Cytochrome P450 2C9 = Cytochrome P450 2C9 (Homo sapiens, UniProt P11712); assay: Inhibition of CYP2C9 (unknown origin) at 50 to 100 uM; assay type: ADME
Cytochrome P450 2D6 = Cytochrome P450 2D6 (Homo sapiens, UniProt P10635); assay: Inhibition of CYP2D6 (unknown origin) at 50 to 100 uM; assay type: ADME
[30] = biological target: T2, Voltage-gated inwardly rectifying potassium channel KCNH2; assay: Inhibition of human ERG channel up to 30 uM by astemizole binding assay
[31] = Tmax in Balb/c mouse at 5 mg/kg, po; assay type: ADME, organism-based; set-up: dose 5 mg/kg, route oral; conditions: in vivo
[32] = Tmax in Sprague-Dawley rat at 10 mg/kg, po; assay type: ADME, organism-based; set-up: dose 10 mg/kg, route oral; conditions: in vivo
[33] = Tmax in Sprague-Dawley rat at 200 mg/kg, po; assay type: ADME, organism-based; set-up: dose 200 mg/kg, route oral; conditions: in vivo
[34] = Tmax in Sprague-Dawley rat at 500 mg/kg, po; assay type: ADME, organism-based; set-up: dose 500 mg/kg, route oral; conditions: in vivo
[35] = Tmax in beagle dog at 10 mg/kg, po; assay type: ADME, organism-based, Canis lupus familiaris; set-up: dose 10 mg/kg, route oral; conditions: in vivo
[36] = Initial plasma concentration in Balb/c mouse at 2 mg/kg, iv; assay type: ADME, organism-based; set-up: dose 2 mg/kg, route intravenous
[37] = Cmax in Balb/c mouse at 5 mg/kg, po; assay type: ADME, organism-based; set-up: dose 5 mg/kg, route oral; conditions: in vivo
[38] = Initial plasma concentration in Sprague-Dawley rat at 2 mg/kg, iv; assay type: ADME, organism-based; set-up: dose 2 mg/kg, route intravenous
[39] = Cmax in Sprague-Dawley rat at 10 mg/kg, po; assay type: ADME, organism-based; set-up: dose 10 mg/kg, route oral; conditions: in vivo
[40] = Cmax in Sprague-Dawley rat at 500 mg/kg, po; assay type: ADME, organism-based; set-up: dose 500 mg/kg, route oral; conditions: in vivo
[41] = Initial plasma concentration in beagle dog at 2 mg/kg, iv; assay type: ADME, organism-based, Canis lupus familiaris; set-up: dose 2 mg/kg, route intravenous
[42] = Cmax in beagle dog at 10 mg/kg, po; assay type: ADME, organism-based, Canis lupus familiaris; set-up: dose 10 mg/kg, route oral; conditions: in vivo

T2 sequence (Q12809 whole entry): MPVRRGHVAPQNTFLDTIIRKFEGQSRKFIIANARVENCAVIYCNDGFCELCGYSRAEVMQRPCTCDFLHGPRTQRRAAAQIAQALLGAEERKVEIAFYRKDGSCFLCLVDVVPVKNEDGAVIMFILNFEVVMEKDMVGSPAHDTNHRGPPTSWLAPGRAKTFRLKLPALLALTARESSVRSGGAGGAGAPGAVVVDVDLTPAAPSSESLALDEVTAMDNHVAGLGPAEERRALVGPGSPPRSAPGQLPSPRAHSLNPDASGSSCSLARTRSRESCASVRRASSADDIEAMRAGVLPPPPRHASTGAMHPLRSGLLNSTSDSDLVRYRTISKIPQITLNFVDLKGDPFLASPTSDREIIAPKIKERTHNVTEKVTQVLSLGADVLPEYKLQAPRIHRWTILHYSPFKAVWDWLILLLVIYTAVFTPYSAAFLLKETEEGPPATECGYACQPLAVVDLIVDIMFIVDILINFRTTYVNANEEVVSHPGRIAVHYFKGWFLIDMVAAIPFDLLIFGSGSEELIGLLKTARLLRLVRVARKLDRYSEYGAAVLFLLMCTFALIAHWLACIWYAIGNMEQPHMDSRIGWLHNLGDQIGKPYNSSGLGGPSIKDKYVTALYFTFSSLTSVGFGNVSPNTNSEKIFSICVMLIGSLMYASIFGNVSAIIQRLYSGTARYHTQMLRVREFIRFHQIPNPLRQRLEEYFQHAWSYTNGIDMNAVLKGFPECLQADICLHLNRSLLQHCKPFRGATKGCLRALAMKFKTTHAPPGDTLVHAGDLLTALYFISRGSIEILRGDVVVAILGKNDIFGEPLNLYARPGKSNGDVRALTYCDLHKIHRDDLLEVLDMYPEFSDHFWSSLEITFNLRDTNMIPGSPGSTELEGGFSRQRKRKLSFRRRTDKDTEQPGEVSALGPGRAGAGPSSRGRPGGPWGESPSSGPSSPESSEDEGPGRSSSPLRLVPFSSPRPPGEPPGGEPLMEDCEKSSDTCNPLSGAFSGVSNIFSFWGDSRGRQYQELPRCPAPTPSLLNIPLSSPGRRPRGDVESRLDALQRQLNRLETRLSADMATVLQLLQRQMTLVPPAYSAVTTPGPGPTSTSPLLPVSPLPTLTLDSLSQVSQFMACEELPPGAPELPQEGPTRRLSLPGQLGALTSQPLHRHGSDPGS
T3 sequence (Q91ZY1 whole entry): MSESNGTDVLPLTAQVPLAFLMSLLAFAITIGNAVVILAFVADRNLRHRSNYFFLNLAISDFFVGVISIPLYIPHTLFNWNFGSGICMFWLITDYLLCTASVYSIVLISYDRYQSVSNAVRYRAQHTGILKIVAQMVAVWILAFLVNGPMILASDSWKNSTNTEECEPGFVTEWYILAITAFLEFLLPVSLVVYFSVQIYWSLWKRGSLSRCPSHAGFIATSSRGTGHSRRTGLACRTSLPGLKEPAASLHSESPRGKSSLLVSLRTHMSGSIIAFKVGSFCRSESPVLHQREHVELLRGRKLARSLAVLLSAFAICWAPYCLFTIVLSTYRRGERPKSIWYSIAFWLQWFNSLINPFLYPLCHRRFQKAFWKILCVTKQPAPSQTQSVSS
Sequence of Cytochrome P450 3A4 (P08684 whole entry): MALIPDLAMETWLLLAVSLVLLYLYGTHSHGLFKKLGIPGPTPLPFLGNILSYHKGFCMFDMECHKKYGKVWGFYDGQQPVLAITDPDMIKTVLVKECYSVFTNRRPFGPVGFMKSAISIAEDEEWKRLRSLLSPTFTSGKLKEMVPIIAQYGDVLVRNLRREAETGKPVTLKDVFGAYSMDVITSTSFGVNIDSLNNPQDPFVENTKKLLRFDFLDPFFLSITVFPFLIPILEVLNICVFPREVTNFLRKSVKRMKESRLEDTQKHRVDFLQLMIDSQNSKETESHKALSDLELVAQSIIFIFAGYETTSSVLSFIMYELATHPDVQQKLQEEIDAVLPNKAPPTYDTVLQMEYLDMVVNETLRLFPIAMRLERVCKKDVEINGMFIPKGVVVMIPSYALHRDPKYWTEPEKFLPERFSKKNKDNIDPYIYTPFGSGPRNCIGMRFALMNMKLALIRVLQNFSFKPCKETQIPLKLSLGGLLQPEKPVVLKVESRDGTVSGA
Sequence of Cytochrome P450 2C9 (P11712 whole entry): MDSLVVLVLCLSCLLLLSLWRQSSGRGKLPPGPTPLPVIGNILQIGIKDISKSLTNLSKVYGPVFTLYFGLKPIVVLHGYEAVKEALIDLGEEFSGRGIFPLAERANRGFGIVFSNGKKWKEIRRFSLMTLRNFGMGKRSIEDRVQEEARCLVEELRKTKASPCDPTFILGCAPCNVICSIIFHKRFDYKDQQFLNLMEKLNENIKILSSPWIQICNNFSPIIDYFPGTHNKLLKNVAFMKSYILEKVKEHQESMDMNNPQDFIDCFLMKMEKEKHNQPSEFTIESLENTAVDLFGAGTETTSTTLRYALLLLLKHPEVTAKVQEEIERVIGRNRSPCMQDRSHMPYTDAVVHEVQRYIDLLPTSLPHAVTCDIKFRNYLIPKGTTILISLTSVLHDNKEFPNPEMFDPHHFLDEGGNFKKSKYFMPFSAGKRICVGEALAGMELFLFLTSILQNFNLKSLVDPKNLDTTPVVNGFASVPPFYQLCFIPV
Sequence of Cytochrome P450 2D6 (P10635 whole entry): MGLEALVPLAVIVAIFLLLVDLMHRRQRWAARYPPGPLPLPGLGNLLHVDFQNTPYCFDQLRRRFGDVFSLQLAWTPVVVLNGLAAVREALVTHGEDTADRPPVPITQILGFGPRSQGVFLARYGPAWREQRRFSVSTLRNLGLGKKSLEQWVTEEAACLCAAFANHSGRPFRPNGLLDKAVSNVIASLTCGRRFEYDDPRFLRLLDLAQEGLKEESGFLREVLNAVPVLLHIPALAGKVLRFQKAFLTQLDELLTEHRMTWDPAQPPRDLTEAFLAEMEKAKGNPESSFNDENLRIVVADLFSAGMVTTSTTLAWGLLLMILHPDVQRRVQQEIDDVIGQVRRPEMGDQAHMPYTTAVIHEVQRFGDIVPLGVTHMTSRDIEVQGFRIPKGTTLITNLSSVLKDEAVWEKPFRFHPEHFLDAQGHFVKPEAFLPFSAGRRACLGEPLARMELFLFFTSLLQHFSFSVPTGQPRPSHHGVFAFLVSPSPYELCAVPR

## CC(C)c1cc(N2CC[C@@H](N)C2)nc(N)n1 [JNJ-39758979]
[1]
  AUC: 9.69 µM·h
[2]
  AUC: 24.6 µM·h
[3]
  AUC: 2.43 µM·h
[4]
  AUC: 13.4 µM·h
[5]
  AUC: 6.7 µM·h
[6]
  AUC: 31.6 µM·h
[7]
  half-life: 6.8 h
[8]
  half-life: 2.1 h
[9]
  half-life: 6.16 h
[10]
  half-life: 12 h
[11]
  bioavailability: 51%
[12]
  bioavailability: 53%
[13]
  bioavailability: 95%
[14]
  Tmax: 2 h
[15]
  half-life: 42.5 h
[16]
  Kp: 23.2
Mus musculus [17]
  inhibition: Active
Mus musculus [18]
  inhibition: Dose-dependent effect
Histamine H4 receptor [19]
  Ki: 0.0053 µM
Histamine H4 receptor [20]
  Kb: 0.00501 µM
[21]
  half-life: 1.02 h
[22]
  INH: > 10 µM
[23]
  fraction unbound: 0.76
[24]
  half-life: 2.1 h
[25]
  clearance: 36.7 mL/min/kg
[26]
  Vd: 19.9 L/kg
[27]
  Ki: 0.025 µM
Histamine H4 receptor [28]
  Ki: 0.188 µM
Histamine H4 receptor [29]
  Kb: 0.0631 µM
Cytochrome P450 3A4
  inhibition (INH): Not Active
Cytochrome P450 2C9
  inhibition (INH): Not Active
Cytochrome P450 2D6
  inhibition (INH): Not Active
[30]
  inhibition (INH): Not Active
[31]
  Tmax: 2 h
[32]
  Tmax: 2 h
[33]
  Tmax: 8 h
[34]
  Tmax: 8 h
[35]
  Tmax: 0.8 h
[36]
  C0: 1020 nM
[37]
  Cmax: 790 nM
[38]
  C0: 1100 nM
[39]
  Cmax: 260 nM
[40]
  Cmax: 7070 nM
[41]
  C0: 4220 nM
[42]
  Cmax: 3900 nM
